The results in this text go back to ChEMBL document CHEMBL1147241, “Cytotoxic constituents of Isodon rubescens var. lushiensis” (J Nat Prod, 2003).

The structures appear in SMILES notation. In brackets after ≈: the same amount, converted by molar mass. A value given as a limit tells only on which side of the number the result lay.

System in the first assay: not listed separately
As to the kind of experiment: Cytotoxicity against human CA cells by SRB method. The class given is functional, cell-based. In outline: (§1)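 Sulforhodamine B (SRB) assay on CA liver cancer and HeLa cervical cancer cells; cis-platinum as positive control. Optical density recorded as mean ± S; IC50 calculated from OD data.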
(In general: In SRB staining, fixed cells bind dye roughly in proportion to their protein.)
Regarding `C=C1C(=O)[C@]23C[C@H]1CC[C@H]2[C@@]1(CCC[C@@]2(C)CO[C@@H](OC)[C@H]21)COC3=O` [LUDONGNIN J], the half-maximal inhibitory concentration (IC50) – broadly, the concentration at which inhibition is half-maximal – stood at 0.09 µg/mL (≈ 0.25 µM).

In a further assay the test system is K562. As to the kind of experiment: Cytotoxicity against human K562 cells by MTT method. In kind it is functional, cell-based. In outline: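 Improved MTT assay on K562 human leukemia cells; cis-platinum as positive control. Optical density recorded as mean ± S; IC50 calculated from OD data.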
On the technique in general: Tetrazolium dyes change colour on reduction, which living cells bring about.
Compound `C=C1C(=O)[C@]23C[C@H]1C[C@@H](O)[C@H]2[C@@]1(CCC[C@@]2(C)CO[C@@H](OC)[C@H]21)COC3=O` yielded a half-inhibitory concentration (IC50) of 0.87 µg/mL (≈ 2.31 µM).

In turn, `C=C1C(=O)[C@]23C[C@H]1CC[C@H]2[C@@]1(CCC[C@@]2(C)CO[C@@H](OC)[C@H]21)COC3=O` [LUDONGNIN J] registered a 50% inhibitory concentration (IC50) of 0.18 µg/mL (≈ 0.499 µM). This IC50 lies about 4.8-fold lower than the previous one.

With `C=C1C(=O)[C@]23C[C@H]1C[C@@H](O)[C@H]2[C@@]1(CCC[C@@]2(C)COC(=O)[C@H]21)COC3=O` [LUDONGNIN A], 0.25 µg/mL (≈ 0.694 µM) corresponded to half-maximal inhibition (IC50). In turn, `C[C@H]1C(=O)[C@]23C[C@H]1C[C@@H](O)[C@H]2[C@@]1(CCC[C@@]2(C)COC(=O)[C@H]21)COC3=O` [GUIDONGNIN C] yielded an IC50 greater than 50 µg/mL. Same read-out and setting: the figure for `CO[C@@H]1OC[C@]2(C)CCC[C@]3(COC(=O)[C@@]45C[C@@H](CC[C@H]43)[C@@H](C)C5=O)[C@H]12` [LUDONGNIN F] is greater than 50 µg/mL.

`CO[C@H]1OC[C@]2(C)CCC[C@]3(COC(=O)[C@@]45C[C@@H](CC[C@H]43)[C@@H](C)C5=O)[C@H]12` [LUDONGNIN I]: the IC50 was greater than 50 µg/mL. On the same count and under the same terms, next, `C[C@H]1C(=O)[C@]23C[C@H]1CC[C@H]2[C@@]1(CCC[C@@]2(C)COC(=O)[C@H]21)COC3=O` [GUIDONGNIN B]: greater than 50 µg/mL; `CO[C@@H]1OC[C@]2(C)CCC[C@]3(COC(=O)[C@@]45C[C@@H](CC[C@H]43)[C@H](C)C5=O)[C@H]12` [LUDONGNIN G]: greater than 50 µg/mL.

`CO[C@H]1OC[C@]2(C)CCC[C@]3(COC(=O)[C@@]45C[C@@H](CC[C@H]43)[C@H](C)C5=O)[C@H]12` [LUDONGNIN H] gave an IC50 greater than 50 µg/mL.

Take `C=C1C(=O)[C@]23C[C@H]1C[C@@H](O)[C@H]2[C@@]1(CCC[C@@]2(C)CO[C@H](OC)[C@H]21)COC3=O` [ANGUSTIFOLIN]: inhibition was half-maximal at 0.23 µg/mL (≈ 0.611 µM) (IC50).

`C=C1C(=O)[C@]23C[C@H]1CC[C@H]2[C@]1(COC3=O)C2CC[C@@]3(C)COC(O2)[C@H]31` (some centres undefined) [SCULPONEATIN J] came in with an IC50 of 0.83 µg/mL (≈ 2.41 µM). This IC50 lies about 3.6-fold higher than the previous one. Same read-out and setting: next, `C=C1[C@@H]2C[C@@H](O)[C@H]3[C@@]4(CCC[C@@]5(C)COC(=O)[C@H]54)COC(=O)[C@]3(C2)[C@@H]1O` [GUIDONGNIN A]: 0.3 µg/mL (≈ 0.828 µM).

A further assay deals with HeLa. As to the kind of experiment: Cytotoxicity against human HeLa cells by SRB method. The class given is functional, cell-based. The gist of the method: as §1
Consider `C=C1C(=O)[C@]23C[C@H]1CC[C@H]2[C@@]1(CCC[C@@]2(C)CO[C@@H](OC)[C@H]21)COC3=O` [LUDONGNIN J], for which it took 0.7 µg/mL (≈ 1.94 µM) to reach half-maximal inhibition (IC50).
